The text below walks through data of ChEMBL document CHEMBL1125795, “Substrate analogue renin inhibitors containing replacements of histidine in P2 or isosteres of the amide bond between P3 and P2 sites” (J Med Chem, 1991).

SMILES strings stand for the structures. Starred links: 1 amine or outer side, 2 acyl side, 3 side chain; linkers in the order of their positions; H or OH if unused. Non-standard residues stand in square brackets, D forms with d. Residues, ends and D or L forms follow the SMILES beside them. *: point of attachment. X1 = CC(C)C[C@H](N[*:1])[C@@H](O)C[C@H](C(=O)[*:2])C(C)C; Boc = CC(C)(C)OC(=O)*

One assay deals with Pepsin A (Sus scrofa, UniProt P00791). Description: In vitro inhibitory activity against porcine Pepsin. The method, boiled down:
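Porcine pepsin (20 units) digesting hemoglobin at pH 1.8, 10 min, 35.5 °C. Released TCA-soluble peptides measured at 280 nm; IC50 is the concentration halving peptide liberation.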

Another assay has as its target T1, Cathepsin D (Bos taurus, UniProt P80209).
T1 sequence (P80209 whole entry): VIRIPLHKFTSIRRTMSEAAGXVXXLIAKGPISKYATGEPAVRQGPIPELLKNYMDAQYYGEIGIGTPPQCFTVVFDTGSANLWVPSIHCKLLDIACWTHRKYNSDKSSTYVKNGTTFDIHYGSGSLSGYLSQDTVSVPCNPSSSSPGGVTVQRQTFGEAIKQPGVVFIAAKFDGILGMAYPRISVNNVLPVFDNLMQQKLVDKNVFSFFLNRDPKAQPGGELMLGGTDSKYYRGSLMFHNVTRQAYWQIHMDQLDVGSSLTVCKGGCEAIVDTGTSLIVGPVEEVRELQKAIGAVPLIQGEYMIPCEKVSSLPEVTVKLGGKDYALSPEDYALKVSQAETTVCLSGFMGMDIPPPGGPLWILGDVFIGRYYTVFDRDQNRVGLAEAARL
Description: In vitro inhibitory activity against bovine Cathepsin D. The method, boiled down:
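Bovine cathepsin D (100 munits) acting on hemoglobin at pH 3.2, 20 min, 37 °C. TCA-soluble peptides released were read by absorbance at 280 nm; IC50 taken as the concentration giving 50% inhibition of peptide liberation.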

Assay [1] has as its target T2, Renin (Homo sapiens, UniProt P00797).
T2 sequence (P00797 whole entry): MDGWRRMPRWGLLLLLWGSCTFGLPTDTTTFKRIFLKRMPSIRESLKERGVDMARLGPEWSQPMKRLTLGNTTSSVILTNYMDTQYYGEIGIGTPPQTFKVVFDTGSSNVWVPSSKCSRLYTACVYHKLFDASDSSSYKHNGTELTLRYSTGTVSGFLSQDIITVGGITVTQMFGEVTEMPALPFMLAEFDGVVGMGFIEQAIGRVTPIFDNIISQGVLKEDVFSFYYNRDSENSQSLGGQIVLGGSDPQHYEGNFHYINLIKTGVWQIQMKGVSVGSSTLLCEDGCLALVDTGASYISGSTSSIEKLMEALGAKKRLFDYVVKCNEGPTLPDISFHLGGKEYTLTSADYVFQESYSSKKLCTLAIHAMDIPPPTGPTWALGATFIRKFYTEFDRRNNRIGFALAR
Description: Compound was tested in vitro for inhibitory activity against human renin. The method, boiled down:
(§1)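 Endogenous renin and angiotensinogen in human EDTA plasma; incubation mixture of 76 mM maleate pH 5.5, 7.2 mM EDTA, 1% DMSO, 8.3 mM 8-hydroxyquinoline; 2 h at 37 °C, then on ice; angiotensin I measured by radioimmunoassay. At least three inhibitor concentrations bracketing the IC50; IC50 calculated from percent inhibition.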

Assay [2] concerns the target T2, Renin. Description: The compound was tested in vitro for inhibitory activity against human renin. The method, boiled down: as §1

Chain of Pepsin A (P00791 whole entry): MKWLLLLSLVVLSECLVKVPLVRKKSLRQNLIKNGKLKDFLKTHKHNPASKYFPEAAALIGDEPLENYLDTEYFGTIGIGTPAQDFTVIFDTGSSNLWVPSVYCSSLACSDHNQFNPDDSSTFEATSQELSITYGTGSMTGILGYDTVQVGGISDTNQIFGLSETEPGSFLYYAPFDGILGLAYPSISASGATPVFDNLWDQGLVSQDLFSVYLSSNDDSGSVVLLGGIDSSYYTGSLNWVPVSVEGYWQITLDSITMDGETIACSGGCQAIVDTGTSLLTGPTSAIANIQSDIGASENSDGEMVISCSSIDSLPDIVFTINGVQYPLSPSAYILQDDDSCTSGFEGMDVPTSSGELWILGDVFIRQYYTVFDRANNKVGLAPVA

For `CC[C@H](C)[C@H](NC(=O)[C@@H](C[C@H](O)[C@H](CC(C)C)NC(=O)CCC(=O)[C@H](Cc1ccccc1)NC(=O)OC(C)(C)C)C(C)C)C(=O)NCc1cnc(C)nc1N`, the IC50 (commonly the concentration that inhibits the measured activity by half) stood at 12 µM against Pepsin A, 8 µM against Cathepsin D and 0.0051 µM at Renin [1].

Turning to `CC[C@H](C)[C@H](NC(=O)C[C@H](O)[C@H](CC1CCCCC1)NC(=O)CSCC(=O)[C@H](Cc1ccccc1)NC(=O)OC(C)(C)C)C(=O)NCc1cnc(C)nc1N`, the half-maximal inhibitory concentration (IC50) at Pepsin A is 53 µM; on Cathepsin D, 28 µM; against Renin [1] it was 0.0021 µM.

`CC[C@H](C)[C@H](NC(=O)[C@@H](C[C@H](O)[C@H](CC(C)C)NC(=O)[C@H](Cc1c[nH]cn1)NC(=O)[C@H](Cc1ccccc1)NC(=O)OC(C)(C)C)C(C)C)C(=O)N[C@@H](Cc1c[nH]cn1)C(=O)O` (Boc-FH[X1]IH-OH) showed an IC50 against Renin [2] of 0.0024 µM.
